Legend:
[1] = molecular target: T1, Alpha adrenergic receptor 1A and 1B (Rattus norvegicus, UniProt P15823+P43140); experiment: Binding affinity at Alpha-1 adrenergic receptor in rat brain homogenates by [3H]- prazosin displacement.; format: tissue-based
T1 sequence (P15823 whole entry): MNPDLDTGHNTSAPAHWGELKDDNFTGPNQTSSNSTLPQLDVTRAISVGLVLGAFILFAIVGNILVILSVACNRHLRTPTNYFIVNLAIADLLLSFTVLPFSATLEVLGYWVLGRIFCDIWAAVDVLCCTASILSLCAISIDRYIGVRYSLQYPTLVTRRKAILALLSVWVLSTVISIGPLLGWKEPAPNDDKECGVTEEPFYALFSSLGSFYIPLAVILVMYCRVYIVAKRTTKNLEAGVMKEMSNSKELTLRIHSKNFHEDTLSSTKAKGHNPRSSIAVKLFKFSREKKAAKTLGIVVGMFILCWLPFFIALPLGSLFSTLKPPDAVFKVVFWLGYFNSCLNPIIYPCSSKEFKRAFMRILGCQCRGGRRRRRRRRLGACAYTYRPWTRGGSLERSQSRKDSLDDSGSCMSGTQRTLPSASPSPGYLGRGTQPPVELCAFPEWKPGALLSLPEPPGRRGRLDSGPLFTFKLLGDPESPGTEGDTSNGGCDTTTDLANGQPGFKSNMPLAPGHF
T1 sequence (P43140 whole entry): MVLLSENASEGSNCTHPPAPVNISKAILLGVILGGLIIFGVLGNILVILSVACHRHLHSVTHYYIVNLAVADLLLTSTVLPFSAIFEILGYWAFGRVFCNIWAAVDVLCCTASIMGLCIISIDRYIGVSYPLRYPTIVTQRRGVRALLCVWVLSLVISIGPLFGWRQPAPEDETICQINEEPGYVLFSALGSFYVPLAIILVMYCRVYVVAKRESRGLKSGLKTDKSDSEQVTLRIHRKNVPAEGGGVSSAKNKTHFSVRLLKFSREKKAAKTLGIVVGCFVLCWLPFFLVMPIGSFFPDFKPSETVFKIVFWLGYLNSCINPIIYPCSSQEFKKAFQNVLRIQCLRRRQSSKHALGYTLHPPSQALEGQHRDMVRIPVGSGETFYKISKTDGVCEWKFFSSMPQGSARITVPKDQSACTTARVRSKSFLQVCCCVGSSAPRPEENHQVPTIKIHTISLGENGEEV

D(2) dopamine receptor [2] = molecular target: T2, D(2) dopamine receptor (Homo sapiens, UniProt P14416)
T2 sequence (P14416 whole entry): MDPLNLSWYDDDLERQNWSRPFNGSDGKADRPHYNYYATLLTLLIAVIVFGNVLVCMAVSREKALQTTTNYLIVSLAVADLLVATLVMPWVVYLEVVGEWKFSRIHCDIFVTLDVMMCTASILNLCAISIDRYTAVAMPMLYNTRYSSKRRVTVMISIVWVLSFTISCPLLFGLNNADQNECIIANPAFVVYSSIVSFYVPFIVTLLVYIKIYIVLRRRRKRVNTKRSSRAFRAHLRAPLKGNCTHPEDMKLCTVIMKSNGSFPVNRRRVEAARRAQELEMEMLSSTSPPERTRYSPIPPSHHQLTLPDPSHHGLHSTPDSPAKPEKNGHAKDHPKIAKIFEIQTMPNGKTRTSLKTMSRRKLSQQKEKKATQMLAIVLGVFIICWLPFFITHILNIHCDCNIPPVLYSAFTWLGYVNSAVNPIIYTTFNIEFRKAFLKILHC

D(4) dopamine receptor [3] = molecular target: T3, D(4) dopamine receptor (Homo sapiens, UniProt P21917); experiment: Binding affinity at human Dopamine receptor D4 by [3H]- YM 09151 displacement.
T3 sequence (P21917 whole entry): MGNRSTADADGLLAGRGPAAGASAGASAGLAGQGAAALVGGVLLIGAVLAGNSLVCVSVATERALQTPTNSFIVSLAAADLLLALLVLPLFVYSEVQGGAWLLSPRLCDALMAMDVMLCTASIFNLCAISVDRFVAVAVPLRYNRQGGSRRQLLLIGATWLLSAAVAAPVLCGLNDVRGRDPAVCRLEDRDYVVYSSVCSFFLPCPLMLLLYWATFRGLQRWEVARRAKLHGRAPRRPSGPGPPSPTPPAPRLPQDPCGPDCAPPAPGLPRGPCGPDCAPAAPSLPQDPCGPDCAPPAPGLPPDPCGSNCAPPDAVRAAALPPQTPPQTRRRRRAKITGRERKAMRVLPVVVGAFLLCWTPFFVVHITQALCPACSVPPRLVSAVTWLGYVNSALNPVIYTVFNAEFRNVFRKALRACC

D(2) dopamine receptor [4] = molecular target: T2, D(2) dopamine receptor; experiment: Binding affinity at human Dopamine receptor D2 by [3H]- YM 09151 displacement; Not active.
In short: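 Competitive radioligand displacement on cloned human D2 receptor, with [3H]YM 09151 as the displaced ligand.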

D(4) dopamine receptor [5] = molecular target: T3, D(4) dopamine receptor; experiment: Binding affinity at human Dopamine receptor D4 by [3H]- YM 09151 displacement; Not active.

Row | Compound | Ki [1] | Ki (D(2) dopamine receptor [2]) | Ki (D(4) dopamine receptor [3]) | Ki (D(2) dopamine receptor [4]) | Ki (D(4) dopamine receptor [5])
1 | CN1C(=O)C(N2CCN(Cc3ccc(Cl)cc3)CC2)CCc2ccccc21 (stereo unspecified) | 2.878 µM | 7.37 µM | 2.47 µM | – | –
2 | CCN1C(=O)C(CC)(N2CCN(Cc3ccc(C)cc3)CC2)c2ccccc21 (stereo unspecified) | > 10 µM | > 1 µM | > 1 µM | – | –
3 | NS(=O)(=O)c1ccc(N2CCN(CC[C@@H]3OCCc4ccccc43)CC2)cc1 [SONEPIPRAZOLE] | – | – | – | Not Active | Not Active
4 | Fc1ccc(OC[C@@H]2CC[C@H]3CN(c4ncc(F)cn4)CCN3C2)cc1 | – | – | – | Not Active | Not Active
5 | Cc1ccc(CN2CCN(C3(C)C(=O)N(C)c4ccccc43)CC2)cc1 (stereo unspecified) | > 10 µM | > 1 µM | > 1 µM | – | –
6 | CN(C(=O)CN1CCN(Cc2ccc(Cl)cc2)CC1)c1ccccc1 | > 10 µM | > 1 µM | 0.059 µM | – | –
7 | CCN1C(=O)C(N2CCN(Cc3ccc(Cl)cc3)CC2)Cc2ccccc21 (stereo unspecified) | 1.265 µM | 0.021 µM | 0.004 µM | – | –
8 | Clc1ccc(N2CCN(C[C@H]3C[C@@H]3c3ccccc3)CC2)c(Cl)c1 | 0.322 µM | – | – | – | –
9 | Cc1ccc(CN2CCN(C3C(=O)Nc4ccccc43)CC2)cc1 (stereo unspecified) | > 10 µM | > 1 µM | > 1 µM | – | –
10 | CN1C(=O)C(N2CCN(Cc3ccc(Cl)cc3)CC2)Cc2ccccc21 (stereo unspecified) | 2.003 µM | 0.133 µM | 0.004 µM | – | –
11 | CCN1C(=O)C(N2CCN(Cc3ccc(Cl)cc3)CC2)CCc2ccccc21 (stereo unspecified) | 2.678 µM | > 1 µM | 1.51 µM | – | –
12 | CN1C(=O)C(C)(N2CCN(Cc3ccc(Cl)cc3)CC2)c2ccccc21 (stereo unspecified) | > 10 µM | > 1 µM | > 1 µM | – | –
13 | CCOC(=O)C(C(=O)OCC)N1CCN(Cc2ccc(Cl)cc2)CC1 | – | – | – | Not Active | Not Active
14 | O=C1Nc2ccccc2CCC1N1CCN(Cc2ccc(Cl)cc2)CC1 (stereo unspecified) | 9.591 µM | > 1 µM | > 1 µM | – | –
15 | O=C1Nc2ccccc2CCC1I (stereo unspecified) | – | – | – | Not Active | Not Active
16 | O=C1Nc2ccccc2CC1N1CCN(Cc2ccc(Cl)cc2)CC1 (stereo unspecified) | 2.003 µM | 1.37 µM | 0.1 µM | – | –
17 | CCOC(=O)C1(N2CCN(Cc3ccc(Cl)cc3)CC2)Cc2ccccc2NC1=O (stereo unspecified) | – | – | – | Not Active | Not Active
18 | CCOC(=O)C(Cc1ccccc1[N+](=O)[O-])(C(=O)OCC)N1CCN(Cc2ccc(Cl)cc2)CC1 | – | – | – | Not Active | Not Active
19 | Cc1ccc(CN2CCN(C3CCc4ccccc4NC3=O)CC2)cc1 (stereo unspecified) | 3.12 µM | > 1 µM | > 1 µM | – | –
20 | O=C1Nc2ccccc2C1Cl (stereo unspecified) | – | – | – | Not Active | Not Active
21 | CCN1C(=O)C(CC)(N2CCN(Cc3ccc(Cl)cc3)CC2)c2ccccc21 (stereo unspecified) | > 10 µM | > 1 µM | 7.02 µM | – | –
22 | CCN1C(=O)C(N2CCN(Cc3ccc(C)cc3)CC2)CCc2ccccc21 (stereo unspecified) | 0.815 µM | > 1 µM | 2.96 µM | – | –
23 | Clc1ccc(N2CCN(Cc3c[nH]c4ncccc34)CC2)cc1 [L-745870] | – | – | – | Not Active | Not Active
24 | Cc1ccc(CN2CCN(C3CCc4ccccc4N(C)C3=O)CC2)cc1 (stereo unspecified) | 2.038 µM | > 1 µM | 4.38 µM | – | –
25 | Cc1cnc(N2CCN(Cc3c[nH]c(-c4ccccc4)n3)CC2)nc1 | – | – | – | Not Active | Not Active
26 | O=C1Nc2ccccc2C1N1CCN(Cc2ccc(Cl)cc2)CC1 (stereo unspecified) | > 10 µM | > 1 µM | > 1 µM | – | –
27 | CCOC(=O)C(Cc1ccccc1N)(C(=O)OCC)N1CCN(Cc2ccc(Cl)cc2)CC1 | – | – | – | Not Active | Not Active
28 | Clc1ccc(CN2CCNCC2)cc1 | – | – | – | Not Active | Not Active
